# In ChEMBL document CHEMBL3813636, “Toward discovery of mutant EGFR inhibitors; Design, synthesis and in vitro biological evaluation of potent 4-arylamino-6-ureido and thioureido-quinazoline derivatives” (Bioorg Med Chem, 2016):
# Active and inactive are the calls of the source. No cut-off for these calls is given here.
# Columns and labels:
# [1] = biological target: T1, Epidermal growth factor receptor (Homo sapiens, UniProt P00533); test: Inhibition of recombinant human EGFR expressed in baculovirus by fluorescence based assay
# [2] = Antiproliferative activity against gefitinib-sensitive human PC9 cells assessed as cell viability after 72 hrs by cell titer-glo luminescence assay; assay type: functional, cell-based; conditions: PC-9, 72 h
# [3] = Antiproliferative activity against gefitinib-resistant human PC9/GR4 cells expressing Del19/T790M double mutant assessed as cell viability after 72 hrs by cell titer-glo luminescence assay; assay type: functional, cell-based; conditions: PC9/GR4, 72 h
# [4] = biological target: T1, Epidermal growth factor receptor; conditions: PC-9, at 10 µM
# [5] = test system: Epidermal growth factor receptor (Homo sapiens), P00533 [UNDEFINED MUTATION]; conditions: PC9/GR4, at 10 µM
# [6] = biological target: T1, Epidermal growth factor receptor; conditions: PC-9, at 10 µM; remark: listed apart in the source
# [7] = test system: Epidermal growth factor receptor (Homo sapiens), P00533 [UNDEFINED MUTATION]; conditions: PC9/GR4, at 10 µM; remark: listed apart in the source
# [8] = Cytotoxicity against human BT474 cells expressing Her2 assessed as reduction in cell viability after 72 hrs by cell titer-glo luminescence assay; assay type: functional, cell-based; conditions: BT-474, 72 h
# [9] = biological target: Receptor tyrosine-protein kinase erbB-2 (Homo sapiens, UniProt P04626); test: Inhibition of His-tagged human recombinant Her2 (676 to 1255 residues) expressed in baculovirus by fluorescence based assay
# Method in brief: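 Her2 kinase activity was measured with an outsourced kinase-profiling service. It used a fluorescence-based coupled-enzyme format that exploits the differing sensitivity of phosphorylated and non-phosphorylated peptide substrates to proteolytic cleavage.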
# [10] = test system: Epidermal growth factor receptor (Homo sapiens), P00533 [L858R,T790M]; test: Inhibition of EGFR L858R/T790M double mutant (unknown origin) expressed in mouse BaF/3 cells assessed as cell growth inhibition at 10 uM after 72 hrs by MTS assay; assay type: cell-based
# Method in brief: (§1)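 Ba/F3 cells carrying the listed double-mutant EGFR were exposed to 10 uM compound, and growth was read by MTS assay as percent growth relative to DMSO-treated cells. Experiments were repeated at least three times.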
# [11] = test system: Epidermal growth factor receptor (Homo sapiens), P00533 [UNDEFINED MUTATION]; test: Inhibition of EGFR Del19/T790M double mutant (unknown origin) expressed in mouse BaF/3 cells assessed as cell growth inhibition at 10 uM after 72 hrs by MTS assay; assay type: cell-based; method in brief: as §1
# [12] = Potency index, ratio of gefitinib IC50 to compound IC50 for human PC9/GR4 cells expressing Del19/T790M double mutant; assay type: functional
# Receptor tyrosine-protein kinase erbB-2, sequence (P04626 whole entry, the tested form may be a part): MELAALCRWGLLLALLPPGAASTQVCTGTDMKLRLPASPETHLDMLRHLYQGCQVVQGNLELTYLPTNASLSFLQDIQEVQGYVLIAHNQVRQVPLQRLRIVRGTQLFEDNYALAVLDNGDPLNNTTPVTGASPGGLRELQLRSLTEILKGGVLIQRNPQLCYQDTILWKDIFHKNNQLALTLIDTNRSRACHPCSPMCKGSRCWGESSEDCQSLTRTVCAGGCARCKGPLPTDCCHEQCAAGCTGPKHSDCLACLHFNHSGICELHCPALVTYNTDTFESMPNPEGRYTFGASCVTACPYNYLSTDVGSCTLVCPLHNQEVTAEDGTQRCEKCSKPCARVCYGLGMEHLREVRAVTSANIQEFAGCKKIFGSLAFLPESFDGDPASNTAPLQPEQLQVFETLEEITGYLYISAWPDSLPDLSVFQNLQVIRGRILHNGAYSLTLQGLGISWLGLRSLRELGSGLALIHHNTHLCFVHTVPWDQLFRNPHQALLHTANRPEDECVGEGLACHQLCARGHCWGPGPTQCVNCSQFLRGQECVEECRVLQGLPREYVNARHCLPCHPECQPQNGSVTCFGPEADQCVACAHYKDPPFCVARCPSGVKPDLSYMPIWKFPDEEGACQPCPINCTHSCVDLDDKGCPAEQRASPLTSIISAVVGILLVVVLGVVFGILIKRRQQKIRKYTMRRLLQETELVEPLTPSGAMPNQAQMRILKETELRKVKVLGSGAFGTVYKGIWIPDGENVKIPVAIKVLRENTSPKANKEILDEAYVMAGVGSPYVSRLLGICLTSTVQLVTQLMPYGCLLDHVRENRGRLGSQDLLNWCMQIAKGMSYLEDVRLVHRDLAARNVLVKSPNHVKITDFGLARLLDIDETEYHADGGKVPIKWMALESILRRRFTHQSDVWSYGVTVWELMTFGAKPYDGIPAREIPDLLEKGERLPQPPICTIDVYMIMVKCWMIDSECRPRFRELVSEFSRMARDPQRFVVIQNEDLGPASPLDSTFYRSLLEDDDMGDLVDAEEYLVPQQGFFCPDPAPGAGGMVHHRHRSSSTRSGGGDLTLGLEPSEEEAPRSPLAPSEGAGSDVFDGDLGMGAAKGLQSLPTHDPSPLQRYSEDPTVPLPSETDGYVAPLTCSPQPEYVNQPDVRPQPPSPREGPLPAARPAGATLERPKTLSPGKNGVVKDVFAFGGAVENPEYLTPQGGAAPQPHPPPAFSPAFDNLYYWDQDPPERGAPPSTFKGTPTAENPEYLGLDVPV
structure (smiles),measurement,setting,value
CC(=O)Nc1ccc2ncnc(Nc3ccc(F)c(Cl)c3)c2c1,IC50,[1],0.000662 µM
same,IC50,[2],0.225 µM
same,IC50,[3],12.6 µM
same,inhibition,[4],Active
same,inhibition,[5],Active
same,inhibition,[6],Active
same,inhibition,[7],Active
CS(=O)(=O)CCNCc1ccc(-c2ccc3ncnc(Nc4ccc(OCc5cccc(F)c5)c(Cl)c4)c3c2)o1 [LAPATINIB],IC50,[8],0.031 µM
O=C(NCCN1CCCCC1)Nc1ccc2ncnc(Nc3cccc(Br)c3)c2c1,IC50,[1],0.000772 µM
NC(=O)Nc1ccc2ncnc(Nc3ccc(OCc4cccc(F)c4)c(Cl)c3)c2c1,IC50,[1],0.00203 µM
same,IC50,[9],0.0268 µM
O=C(NCCN1CCOCC1)Nc1ccc2ncnc(Nc3cccc(Br)c3)c2c1,IC50,[1],0.00143 µM
O=C(NCCN1CCOCC1)Nc1ccc2ncnc(Nc3ccc(F)c(Cl)c3)c2c1,IC50,[1],0.00292 µM
C#Cc1cccc(Nc2ncnc3ccc(NC(N)=O)cc23)c1,IC50,[1],0.00222 µM
Fc1cccc(COc2ccc(Nc3ncnc4ccc(NC(=S)NCCCN5CCOCC5)cc34)cc2Cl)c1,IC50,[1],0.0015 µM
same,IC50,[9],0.0121 µM
O=C(NCCN1CCCCC1)Nc1ccc2ncnc(Nc3ccc(F)c(Cl)c3)c2c1,IC50,[1],0.00106 µM
S=C(NCCN1CCOCC1)Nc1ccc2ncnc(Nc3ccc(Cl)cc3)c2c1,IC50,[1],0.00506 µM
NC(=O)Nc1ccc2ncnc(Nc3ccc(Br)cc3)c2c1,IC50,[1],0.000803 µM
S=C(NCCN1CCOCC1)Nc1ccc2ncnc(Nc3cccc(Br)c3)c2c1,IC50,[1],0.00181 µM
O=C(NCCN1CCCCC1)Nc1ccc2ncnc(Nc3ccc(OCc4cccc(F)c4)c(Cl)c3)c2c1,IC50,[9],0.0192 µM
same,growth inhibition (GI),[10],Active
same,growth inhibition (GI),[11],Active
same,IC50,[2],1.58 µM
same,IC50,[3],2.16 µM
same,Ratio IC50,[12],8
same,IC50,[8],0.76 µM
same,inhibition,[4],Active
same,inhibition,[5],Active
same,inhibition,[6],Active
same,inhibition,[7],Active
CC(=O)Nc1ccc2ncnc(Nc3ccc(OCc4cccc(F)c4)c(Cl)c3)c2c1,IC50,[1],0.00396 µM
same,IC50,[9],0.0323 µM
same,growth inhibition (GI),[10],Active
same,growth inhibition (GI),[11],Active
same,IC50,[2],0.662 µM
same,IC50,[3],8.31 µM
same,IC50,[8],0.057 µM
same,inhibition,[4],Active
same,inhibition,[5],Active
same,inhibition,[6],Active
same,inhibition,[7],Active
NC(=O)Nc1ccc2ncnc(Nc3ccc(F)c(Cl)c3)c2c1,IC50,[1],0.000854 µM
same,IC50,[2],0.961 µM
same,IC50,[3],21.7 µM
same,inhibition,[4],Active
same,inhibition,[5],Active
same,inhibition,[6],Active
same,inhibition,[7],Active
Fc1ccc(Nc2ncnc3ccc(NC(=S)NCCN4CCCCC4)cc23)cc1Cl,IC50,[1],0.0037 µM
Fc1cccc(COc2ccc(Nc3ncnc4ccc(NC(=S)NCCN5CCCCC5)cc34)cc2Cl)c1,IC50,[9],0.0406 µM
same,growth inhibition (GI),[10],Active
same,growth inhibition (GI),[11],Active
same,IC50,[2],2.16 µM
same,IC50,[3],5.7 µM
same,Ratio IC50,[12],3
same,IC50,[8],0.34 µM
same,inhibition,[4],Active
same,inhibition,[5],Active
same,inhibition,[6],Active
same,inhibition,[7],Active
C#Cc1cccc(Nc2ncnc3ccc(NC(C)=O)cc23)c1,IC50,[1],0.00204 µM
Fc1ccc(Nc2ncnc3ccc(NC(=S)NCCN4CCOCC4)cc23)cc1Cl,IC50,[1],0.00225 µM
Fc1ccc(Nc2ncnc3ccc(NC(=S)NCCCN4CCOCC4)cc23)cc1Cl,IC50,[1],< 0.000495 µM
S=C(NCCN1CCOCC1)Nc1ccc2ncnc(Nc3ccc(Cl)c(Cl)c3)c2c1,IC50,[1],0.00905 µM
Fc1cccc(COc2ccc(Nc3ncnc4ccc(NC(=S)NCCN5CCOCC5)cc34)cc2Cl)c1,IC50,[1],0.00226 µM
same,IC50,[9],0.0331 µM
